Only a selection was taken, and hits are over-represented in it overall.
UPR CHOP act: activators of apoptotic arm of unfolded protein response (CHOP); CHO-CHOP luciferase reporter, UPR activation, luminescence; percent of tunicamycin response over DMSO baseline; activation, % at 10 µM; actives 0.34% (n = 330,000); AID 449763;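 active means at 10 µM dose, activation of 40% or more, normalized to positive control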;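 further: 100% = tunicamycin at 10 µg/mL and 0% = DMSO alone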
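System: CHO CHOP reporter cells. Amount: 500 cells per well. Buffer or medium: F12 medium, 10% FBS. Compound dosing: one dose, 10 µM in 0.5% DMSO. Incubation: 6 h compound exposure at 37 °C after overnight seeding. Technique: Steady-Glo luciferase luminescence. Benchmarks: tunicamycin and DMSO controls.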
Bfl-1 A1 inh: inhibitors of the anti-apoptotic protein A1, read as caspase activation; AID 2462; MEF A1-2A-BIM cells, Caspase-Glo 3/7 luminescence, 3 h; percent of clofoctol response, vehicle zero; caspase activation, % (concentration not given with the values); actives 0.066% (n = 330,000);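 active means over half of replicate activation scores above 10%, or exactly half above 10 with the replicate mean above 10; inconclusive means replicate mean below 10 yet half the replicates above 10; inactive means over half of replicates below 10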
XBP1 UPR activ: activators of adaptive arm of unfolded protein response (XBP1); activation, % at 20 µM; actives 0.33% (n = 330,000); CHO-XBP1 luciferase reporter, IRE1-XBP1 UPR activation, luminescence; percent of tunicamycin response, DMSO as zero;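 active means versus positive control, 20 µM dose yields 30% or more activation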;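 further: 100% = tunicamycin at 10 µg/mL and 0% = DMSO only wells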
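Material: CHO-XBP1 cells stably carrying IRE1-XBP1-driven luciferase reporter | Medium: F12 with 10% serum | Compound dosing: 20 µM single concentration, DMSO 1% | Incubation: Overnight seeding at 37 °C, 6 h compound treatment at 37 °C | Detection: Steady-Glo luminescence read | Read-out basis: % activation of reporter signal versus tunicamycin and DMSO controls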
CHOP inhibitor: CHOP inhibition in unfolded protein response | actives 3.8% (n = 220,000) | CHO-K1 CHOP-promoter luciferase, tunicamycin-induced, 15-18 h | inhibition, % at 10 µM;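 active means compounds that reduced the stress-induced luciferase reporter signal by more than about 70% of percent inhibition, limit read from the data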;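 further: 0% = tunicamycin plus vehicle and 100% = wells without tunicamycin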
CHOP inh conf: confirmation of CHOP induction inhibitors; shares compounds with CHOP inhibitor; CHO-CHOP promoter luciferase reporter, tunicamycin-induced, luminescence; inhibition, % at 10 µM; actives 45% (n = 2,100); AID 504437;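 active means mean of three repeat readings of reporter signal inhibition above a set limit, cut at about 70% in these data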;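 further: 0% = tunicamycin plus vehicle and 100% = wells lacking tunicamycin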
The depositor's hits bear a star; ? = inconclusive; . = no result shown.

SMILES | UPR CHOP act | Bfl-1 A1 inh | XBP1 UPR activ | CHOP inhibitor | CHOP inh conf
COc1cc2c(cc1NC(=S)NC(=O)c1c(OC)cccc1OC)oc1ccccc12 | 0 | 2 | -2 | -16 | .
Cc1oc(=O)c(NC(=O)c2ccc(Cl)cc2)cc1C(=O)c1ccccc1 | 14 | 0 | 11 | 106* | 23
COc1ccc(-c2cn(CCc3c[nH]c4ccccc34)nn2)cc1 | 3 | 2 | -2 | . | .
COC(=O)C(Cc1cnc(Cl)s1)(C(=O)OC)c1ccc(C(F)(F)F)cc1[N+](=O)[O-] | -2 | 0 | -1 | 98* | 24
O=C(c1ccc(COc2ccc3ccccc3c2)o1)N1N=C(C(F)F)CC1(O)C(F)F (stereo not given) | -1 | 3 | -1 | 111* | 56
CCCCCc1cc(=O)oc2c(C(CCN3CCCC3)c3cc(OC)c(OC)c(OC)c3)c(OC)cc(OC)c12 (stereo not given) | 9 | -1 | 2 | 44 | .
Cn1c(-c2ccccc2)cc(=O)c2ccccc21 | 1 | 1 | 1 | 8 | .
COc1cc(/C=C2\SC(c3ccc(C)cc3)=NC2=O)cc(OC)c1O | 5 | 0 | 2 | 58 | .
Cc1cccc(NNC(N)=S)c1C | -2 | 1 | -2 | 8 | .
Cc1ccc(NCc2n[nH]c(=S)n2Cc2ccccc2)cc1Cl | . | . | . | 100* | -45
CCCCc1c(C)c(C#N)c2[nH]c3ccccc3n2c1=O | -2 | 0 | 0 | 103* | 56
COc1ccc(N(C)S(=O)(=O)c2cccc(C(=O)OCC(=O)N3CC(C)CC(C)C3)c2)cc1 (stereo not given) | 1 | 0 | -5 | . | .
Cc1ccc(Cl)cc1NC(=O)c1cc(NC(=O)C2CCCCC2C(=O)O)ccc1N1CCOCC1 (stereo not given) | 0 | 0 | -1 | . | .
O=C(Nc1ccc(F)cc1)c1ccccc1Oc1ccc(C(F)(F)F)cc1[N+](=O)[O-] | 0 | 0 | -3 | 106* | 12
CC(C)C(=O)c1cn(CC(=O)NCC2CCCO2)c2ccccc12 (stereo not given) | 1 | 0 | -1 | 8 | .
COCCn1cnc2c(c1=O)c1nc3ccccc3nc1n2/N=C/c1cccc(OC)c1 | 1 | -1 | 12 | 101* | 107*
COc1ccc(CC(=O)Nc2cccc(-c3nnc(-c4ccco4)o3)c2)cc1 | 0 | 1 | 1 | 59 | .
O=C(c1ccc(COc2ccc(Br)cc2)o1)N1N=C(C(F)F)CC1(O)C(F)F (stereo not given) | -1 | 0 | -1 | 108* | 21
CC(C)(C)C(=O)NC(NC(=S)Nc1sc2c(c1C#N)CCCC2)C(Cl)(Cl)Cl (stereo not given) | -1 | 0 | -2 | 97* | 74*
O=C(CCl)N(c1ccccc1)C1CCCCC1 | -1 | 1 | -8 | 107* | 16
CC(C)(C)c1ccc(NC(=O)C(=O)C2C(=O)Nc3ccccc32)cc1 (stereo not given) | 3 | 0 | 4 | 101* | 48
CSc1ncccc1C(=O)Nc1cccc(S(=O)(=O)N2CCCCCC2)c1 | 0 | -1 | -3 | . | .
NC(=O)C1Cc2ccccc2CN1C(=O)c1nn(Cc2ccccc2)c(=O)c2ccccc12 (stereo not given) | 0 | 0 | -1 | . | .
CCCNC(=O)c1nnsc1S(=O)c1ccc(Cl)cc1 (stereo not given) | -11 | . | -8 | 107* | 141*
O=C(Nc1ccc(-c2nc3ccccc3o2)cc1)c1ccc(N2CCOCC2)c([N+](=O)[O-])c1 | -6 | -1 | -6 | 101* | 114*
SMILES | UPR CHOP act | Bfl-1 A1 inh | XBP1 UPR activ | CHOP inhibitor | CHOP inh conf
Cn1c(=O)n(Cc2ccccc2)c(=O)c2c1nc1n2CCCN1C1CCCCC1 | 1 | 1 | 6 | . | .
O=C(Nc1cccc(-c2nc3ccccc3[nH]2)c1)c1cccc(NC(=O)c2ccco2)c1 | 8 | -1 | -2 | 107* | -20
O=C(CSc1nc2ccc(Cl)cc2[nH]1)c1c[nH]c2ccccc12 | 1 | 0 | -1 | 101* | 26
COc1ccc(OC)c(NC(=O)COc2ccc3c(c2)CCC3)c1 | 0 | 0 | 0 | . | .
CCOC(=O)C1=C(N)c2ccccc2CC1C(C)C (stereo not given) | -1 | 0 | -3 | 100* | 14
C=CCn1c(COc2ccc(F)cc2)nnc1SCC(=O)NC1CCS(=O)(=O)C1 (stereo not given) | 2 | 0 | 1 | . | .
O=C(CSc1nc2ccsc2c(=O)n1CC1CCC(C(=O)O)CC1)c1ccc(Cl)cc1 (stereo not given) | -1 | 1 | -6 | 102* | -34
CCCCc1nc2sc3c(=O)n(N)cnc3c2c2c1CCCC2 | -2 | 1 | -4 | 21 | .
O=S(=O)(NCc1ccc2c(c1)OCO2)c1cccc(F)c1 | 0 | 1 | 0 | . | .
O=[N+]([O-])c1cccnc1N1CCC(c2cc(-c3cccc(C(F)(F)F)c3)n[nH]2)CC1 | 2 | -1 | 0 | 103* | 48
COc1ccc(NC(=O)CC2C(=O)N(c3ccc(F)cc3)C(=S)N2NC(=O)c2ccc(Cl)cc2)cc1 (stereo not given) | 2 | 0 | -1 | 106* | 43
COc1cc(NC(=O)c2cc(C(C)C)on2)c(OC)cc1Cl | 0 | -1 | -3 | 45 | .
COc1ccc(OC)c(NC(=O)NNC(=O)COc2ccc([N+](=O)[O-])cc2)c1 | 1 | -1 | -2 | . | .
CCCCCCn1c(CN2CCN(Cc3ccccc3)CC2)nc2c1c(=O)n(C)c(=O)n2C | 0 | 0 | -1 | 100* | 120*
COc1ccccc1C(=O)NCC(=O)OCC(=O)c1cccc2ccccc12 | 1 | 0 | -1 | . | .
C/C(=N/NC(=O)CNc1ccc(C)cc1)c1ccc(Br)s1 | -1 | 0 | -2 | 65 | .
O=C(COC(=O)c1n[nH]c(=O)c2ccccc12)c1ccc(Br)cc1 | 1 | 1 | -2 | 104* | -70
CCSc1nnc(SCC(=O)Nc2cc(C)on2)s1 | 0 | 0 | -2 | . | .
CCCCC(=O)N(CCOC)c1nnc(-c2cccnc2)s1 | 1 | -1 | -5 | -11 | .
Cc1csc(NC(=O)CSc2nnc3c4ccccc4nc(C(C)(C)C)n23)n1 | 0 | 0 | -3 | 105* | 125*
Cc1ccc(C2C(/C=C3/SC(=S)NC3=O)=C(c3cccs3)Oc3ccccc32)cc1 (stereo not given) | 3 | 0 | 2 | 99* | -29
CCCn1c(CN2CCN(C(=O)OCC)CC2)nc2cc(NC(C)=O)ccc21 | 2 | 1 | 1 | . | .
Cc1ccc(S(=O)(=O)N2CCC(C(=O)Nc3ccc(S(=O)(=O)N4CCCC4)cc3)CC2)cc1C | 2 | 2 | -1 | . | .

Compound activity deposited in PubChem BioAssay by several laboratories.
